According to publication PMC3698760 (Journal of the American Heart Association: Cardiovascular …, 2013):
“Also recorded” adds a separate entry of the source.

Key:
C‐reactive protein (CRP) = assay: Plasma high-sensitive CRP by ELISA; assay type: in vivo; details: low (10 mg/kg) and high (50 mg/kg) doses, 16 weeks, apoE−/− mice
Procedure, shortened: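 Overnight-fasted plasma collected from high-fat-fed apoE−/− mice after 16 weeks of i.p. dosing 3 times weekly (10 or 50 mg/kg per day, or scrambled peptide). High-sensitivity CRP and MCP-1 were quantified with commercial ELISA kits.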

ABCA1 = ABCA1 (Homo sapiens, UniProt O95477); assay: Probucol-inhibitable, ABCA1-specific cholesterol efflux in A172 cells; assay type: cell-based; details: probucol 10 μmol/L
Procedure, shortened: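 A172 glioblastoma cells, labelled with ³H-cholesterol, were held in serum-free 0.2% BSA medium with 5 μmol/L T0901317 and 5 μmol/L 9-cis-retinoic acid. Cells were exposed for 4 h to 20 μg/mL acceptor, with or without 10 μmol/L probucol. ABCA1-dependent efflux was taken as the probucol-inhibitable fraction.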

Circular dichroism = assay type: physicochemical; details: CD spectra in water, 200 to 260 nm
Procedure, shortened: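 Spectra of peptides and human apoA-I (17.8 to 178 μmol/L) recorded at 25°C in a thermostatted quartz cell with 0.1 mm path length, scanning 200–260 nm. Results expressed as mean residue ellipticity (deg cm² dmol⁻¹).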

[1] = human whole plasma, 60 minutes at 37°C; FAMP5 0.2 to 2.0 mg/mL, ACD-FAMP5 2.0 mg/mL
Procedure, shortened: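 Human whole plasma was incubated with saline, test peptide (0.2 to 2.0 mg/mL) or acridone-labelled peptide (2.0 mg/mL) for 60 min at 37°C. Samples were run on agarose gel electrophoresis with cholesterol staining, transferred to PVDF and immunoblotted with goat anti-human apoA-I antibody. The fluorescent label was visualized on the gel under UV light.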

apoE‐deficient mice [2] = assay: Plasma lipid profiles by enzymatic assay, 16-week treatment; assay type: in vivo; details: 16 weeks; for HDL Cholesterol / Total Cholesterol / Triglyceride: 3 times a week, high-fat-fed apoE-deficient mice, mean±SD
Procedure, shortened: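 Overnight-fasting plasma taken after 16 weeks from 19 of 23 high-fat-fed apoE−/− mice. Dosing was i.p. 3 times weekly with scrambled peptide or test peptide at 10 or 50 mg/kg per day. Total cholesterol, triglyceride and HDL cholesterol were measured by enzymatic assay; mean±SD.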

apoE‐deficient mice [3] = assay: Plasma lipoprotein profiles analyzed by HPLC, 16-week treatment; assay type: in vivo; details: 3 times a week, 16 weeks
Procedure, shortened: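 Plasma from apoE−/− mice after 16-week i.p. dosing (3 times weekly) was separated by HPLC into 20 particle-size subfractions. Each subfraction was assayed enzymatically for total cholesterol, free cholesterol, triglycerides and phospholipids; mean±SD.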

RAW264 macrophages = assay: Ex vivo cholesterol efflux mediated by plasma HDL of treated mice; assay type: in vivo; details: high-dose 50 mg/kg, 16 weeks; apoB-depleted plasma, 8Br-cAMP-treated RAW264 macrophages
Procedure, shortened: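 Plasma collected after 16 weeks of i.p. treatment of high-fat-fed apoE−/− mice. ApoB-depleted plasma served as acceptor for ³H-cholesterol-labelled RAW264 macrophages. Macrophages were pretreated with 0.3 mmol/L 8Br-cAMP and kept in serum-free medium with 0.2% BSA.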

human erythrocytes = assay: Hemolysis assay; assay type: cell-based; details: 1% human erythrocytes in PBS, 10 minutes at 37°C; up to 1.0 mg/mL; OD 540 nm
Procedure, shortened: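 Erythrocytes from EDTA blood of 4 human donors, washed 3 times in PBS to remove plasma and buffy coat. A 1% suspension in PBS was incubated with or without test peptide for 10 min at 37°C. Hemoglobin in the supernatant was read at 540 nm and expressed as percentage of Triton X-100 lysis; mean±SD.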

[4] = tested on: human monocyte‐derived macrophages; assay: Cellular cholesterol efflux in human monocyte-derived macrophages; assay type: cell-based; details: 20 μg/mL, 4 hours, n=4 to 5
Procedure, shortened: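 Human peripheral blood monocyte-derived macrophages isolated by Lymphoprep gradient. Cells were radiolabelled with ³H-cholesterol and kept in serum-free medium containing 0.2% BSA. Efflux to 20 μg/mL acceptor (apoA-I or test peptide) or no acceptor was measured over 4 h.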

[5] = Size analysis of HDL interacting with FAMP; details: human HDL 2.22 mg/mL, 60 minutes at 37°C; 50, 250, 500 μg/mL FAMP5
Procedure, shortened: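 Human HDL, adjusted to 2.22 mg/mL in saline containing 0.1% EDTA (pH 7.4), was incubated with 50, 250 or 500 μg/mL test peptide for 60 min at 37°C. Samples were run on nondenaturing 5–20% gradient polyacrylamide gel in Tris-glycine (pH 7.5) for 3 h at 20 mA on ice, then stained with Coomassie R-250.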

[6] = tested on: apoE−/− mice fed a high‐fat diet; assay: Aortic atherosclerotic lesion formation, 16-week treatment; assay type: in vivo; details: high-dose 50 mg/kg i.p. 3 times per week, 16 weeks; Oil Red O; mean±SD; P<0.01 vs scrambled
Procedure, shortened: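 Male apoE−/− mice, bought at six weeks, fed a high-fat diet (0.5% cholesterol, 10% fat) and dosed i.p. 3 times per week for 16 weeks: test peptide at 10 or 50 mg/kg per day, or scrambled peptide. Whole aortas were then stained with Oil Red O. Lesion area was scored by image analysis as percentage of aorta from ascending aorta to abdominal bifurcation.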

[7] = tested on: mouse peritoneal macrophages; assay: Cellular cholesterol efflux in mouse peritoneal macrophages; assay type: cell-based; details: 20 μg/mL, 4 hours, n=4 to 5
Procedure, shortened: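 Peritoneal macrophages taken from mice injected i.p. with 2 mL 2.9% thioglycollate 90 h earlier, and selected as cells adherent after 2 h. Cells were labelled with ³H-cholesterol and kept in serum-free medium with 0.2% BSA. Efflux to 20 μg/mL acceptor was measured over 4 h.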

[8] = high-dose 50 mg/kg per day i.p., n=7
[9] = low-dose 10 mg/kg per day i.p., n=5
[10] = high-dose 50 mg/kg per day i.p., n=7, mean±SD
[11] = low-dose 10 mg/kg per day i.p., n=5, mean±SD

ABCA1, sequence (O95477 whole entry): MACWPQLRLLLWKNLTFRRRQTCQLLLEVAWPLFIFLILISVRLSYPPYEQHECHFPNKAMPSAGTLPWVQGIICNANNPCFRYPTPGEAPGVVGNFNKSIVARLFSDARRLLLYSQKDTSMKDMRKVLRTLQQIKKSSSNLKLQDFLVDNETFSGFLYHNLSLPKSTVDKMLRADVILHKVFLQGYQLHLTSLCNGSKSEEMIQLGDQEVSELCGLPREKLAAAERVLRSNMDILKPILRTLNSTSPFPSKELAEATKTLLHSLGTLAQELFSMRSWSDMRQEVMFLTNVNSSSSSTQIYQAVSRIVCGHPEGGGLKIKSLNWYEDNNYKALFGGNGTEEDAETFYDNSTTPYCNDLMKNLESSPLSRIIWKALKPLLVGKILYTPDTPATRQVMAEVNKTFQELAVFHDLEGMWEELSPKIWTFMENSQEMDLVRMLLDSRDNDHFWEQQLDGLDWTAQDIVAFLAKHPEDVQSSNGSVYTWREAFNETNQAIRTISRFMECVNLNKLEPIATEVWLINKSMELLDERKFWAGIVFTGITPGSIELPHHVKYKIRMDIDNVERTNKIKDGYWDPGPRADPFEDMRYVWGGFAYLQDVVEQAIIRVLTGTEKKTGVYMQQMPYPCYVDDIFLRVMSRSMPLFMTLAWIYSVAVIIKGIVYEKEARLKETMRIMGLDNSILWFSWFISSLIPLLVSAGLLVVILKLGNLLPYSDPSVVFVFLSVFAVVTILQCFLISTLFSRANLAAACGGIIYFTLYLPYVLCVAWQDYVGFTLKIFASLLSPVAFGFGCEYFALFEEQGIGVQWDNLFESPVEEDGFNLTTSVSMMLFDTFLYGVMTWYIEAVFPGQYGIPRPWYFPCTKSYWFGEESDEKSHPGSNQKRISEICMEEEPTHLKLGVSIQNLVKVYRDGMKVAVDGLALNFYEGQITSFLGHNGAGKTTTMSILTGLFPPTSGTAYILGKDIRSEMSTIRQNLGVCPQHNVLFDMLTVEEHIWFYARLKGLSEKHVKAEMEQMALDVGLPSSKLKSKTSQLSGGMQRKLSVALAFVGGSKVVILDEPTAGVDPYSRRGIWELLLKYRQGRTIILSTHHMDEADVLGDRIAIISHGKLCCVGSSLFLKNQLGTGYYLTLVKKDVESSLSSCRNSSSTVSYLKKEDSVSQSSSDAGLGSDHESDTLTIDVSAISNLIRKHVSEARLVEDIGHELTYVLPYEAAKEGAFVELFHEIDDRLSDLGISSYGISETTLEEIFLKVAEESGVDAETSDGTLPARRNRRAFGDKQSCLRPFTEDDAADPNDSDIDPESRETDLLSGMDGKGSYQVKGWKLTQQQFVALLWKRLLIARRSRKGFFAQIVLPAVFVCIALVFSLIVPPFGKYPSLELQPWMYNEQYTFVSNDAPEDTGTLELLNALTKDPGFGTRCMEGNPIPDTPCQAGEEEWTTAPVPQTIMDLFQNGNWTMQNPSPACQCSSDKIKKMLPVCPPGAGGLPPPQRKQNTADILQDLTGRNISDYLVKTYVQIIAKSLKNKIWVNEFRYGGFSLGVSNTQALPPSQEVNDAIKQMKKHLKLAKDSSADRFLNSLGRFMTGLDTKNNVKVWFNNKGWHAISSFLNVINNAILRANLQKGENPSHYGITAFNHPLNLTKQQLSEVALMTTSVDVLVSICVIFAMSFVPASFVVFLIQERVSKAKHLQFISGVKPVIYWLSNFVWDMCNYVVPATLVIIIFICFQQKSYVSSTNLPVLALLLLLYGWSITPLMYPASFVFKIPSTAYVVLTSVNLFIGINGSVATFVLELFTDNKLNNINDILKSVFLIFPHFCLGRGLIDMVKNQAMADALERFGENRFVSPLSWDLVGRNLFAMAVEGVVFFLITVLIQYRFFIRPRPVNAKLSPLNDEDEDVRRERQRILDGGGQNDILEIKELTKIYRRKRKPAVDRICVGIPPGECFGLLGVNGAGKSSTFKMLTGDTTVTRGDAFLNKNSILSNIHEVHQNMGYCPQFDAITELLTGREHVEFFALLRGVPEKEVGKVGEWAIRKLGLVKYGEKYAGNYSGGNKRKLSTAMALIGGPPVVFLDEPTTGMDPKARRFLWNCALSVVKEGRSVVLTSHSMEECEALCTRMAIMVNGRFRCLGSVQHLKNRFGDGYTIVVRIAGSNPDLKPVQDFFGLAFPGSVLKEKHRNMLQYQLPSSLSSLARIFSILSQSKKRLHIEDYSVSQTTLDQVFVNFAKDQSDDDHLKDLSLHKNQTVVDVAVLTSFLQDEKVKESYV

With H-ALEHLFTLYEKALKALEDLLKKLL-OH [FAMP5] the “plasma high‐sensitive CRP levels” value (C‐reactive protein (CRP)) was “equally suppressed”, the “percentage of probucol‐inhibitable, ABCA1‐specific cholesterol efflux” value (ABCA1) was “significantly higher than that in L‐4F; also recorded: significantly lower than human apoA‐I” and the “α‐helical conformation (CD spectra)” value (Circular dichroism) was “formed strong α‐helical conformations”. The “conversion of α HDL to pre‐β HDL on agarose gel electrophoresis” value [1] was “shifted the α HDL band to the pre‐β HDL position; also recorded: completely converted α HDL to pre‐β HDL”, the “HDL Cholesterol” value (apoE‐deficient mice [2]; [8]) was 12.6 ± 3.7 mg/dL and the “Total Cholesterol” value (apoE‐deficient mice [2]; [8]) was 1439.5 ± 271.5 mg/dL. The Triglyceride (apoE‐deficient mice [2]; [8]) was 102.7 ± 18.3 mg/dL, the “effect on plasma total cholesterol, triglyceride, and HDL cholesterol levels” value (apoE‐deficient mice [2]; low and high doses, enzymatic assay) was “no significant effects” and the “HDL Cholesterol” value (apoE‐deficient mice [2]; [9]) was 16.6 ± 4.8 mg/dL. For the same substance, the “Total Cholesterol” value (apoE‐deficient mice [2]; [9]) was 1532.8 ± 589.6 mg/dL, the Triglyceride (apoE‐deficient mice [2]; [9]) was 120.0 ± 41.6 mg/dL and the “Cholesterol, CM (>80 nm)” value (apoE‐deficient mice [3]; [10]) was 173.4 ± 24.0 mg/dL. For the same substance, the “Cholesterol, HDL (8 to 16 nm)” value (apoE‐deficient mice [3]; [10]) was 20.3 ± 3.1 mg/dL, the “Cholesterol, LDL (16 to 30 nm)” value (apoE‐deficient mice [3]; [10]) was 157.9 ± 32.1 mg/dL and the “Cholesterol, VLDL (30 to 80 nm)” value (apoE‐deficient mice [3]; [10]) was 509.1 ± 73.8 mg/dL. For the same substance, the “Free cholesterol, CM (>80 nm)” value (apoE‐deficient mice [3]; [10]) was 76.6 ± 13.7 mg/dL, the “Free cholesterol, HDL (8 to 16 nm)” value (apoE‐deficient mice [3]; [10]) was 10.0 ± 1.1 mg/dL and the “Free cholesterol, LDL (16 to 30 nm)” value (apoE‐deficient mice [3]; [10]) was 75.0 ± 14.1 mg/dL. For the same substance, the “Free cholesterol, VLDL (30 to 80 nm)” value (apoE‐deficient mice [3]; [10]) was 213.8 ± 33.7 mg/dL, the “Phospholipids, CM (>80 nm)” value (apoE‐deficient mice [3]; [10]) was 84.3 ± 14.2 mg/dL and the “Phospholipids, HDL (8 to 16 nm)” value (apoE‐deficient mice [3]; [10]) was 23.1 ± 5.2 mg/dL. For the same substance, the “Phospholipids, LDL (16 to 30 nm)” value (apoE‐deficient mice [3]; [10]) was 110.6 ± 26.5 mg/dL, the “Phospholipids, VLDL (30 to 80 nm)” value (apoE‐deficient mice [3]; [10]) was 259.9 ± 44.9 mg/dL and the “Triglyceride, CM (>80 nm)” value (apoE‐deficient mice [3]; [10]) was 22.1 ± 6.6 mg/dL. The “Triglyceride, HDL (8 to 16 nm)” value (apoE‐deficient mice [3]; [10]) was 3.7 ± 1.3 mg/dL, the “Triglyceride, LDL (16 to 30 nm)” value (apoE‐deficient mice [3]; [10]) was 10.4 ± 2.2 mg/dL and the “Triglyceride, VLDL (30 to 80 nm)” value (apoE‐deficient mice [3]; [10]) was 35.8 ± 9.7 mg/dL. The “Cholesterol, CM (>80 nm)” value (apoE‐deficient mice [3]; [11]) was 175.4 ± 40.4 mg/dL, the “Cholesterol, HDL (8 to 16 nm)” value (apoE‐deficient mice [3]; [11]) was 22.0 ± 3.7 mg/dL and the “Cholesterol, LDL (16 to 30 nm)” value (apoE‐deficient mice [3]; [11]) was 133.1 ± 16.1 mg/dL. For the same substance, the “Cholesterol, VLDL (30 to 80 nm)” value (apoE‐deficient mice [3]; [11]) was 529.9 ± 135.3 mg/dL, the “Free cholesterol, CM (>80 nm)” value (apoE‐deficient mice [3]; [11]) was 70.7 ± 14.4 mg/dL and the “Free cholesterol, HDL (8 to 16 nm)” value (apoE‐deficient mice [3]; [11]) was 9.1 ± 0.6 mg/dL. For the same substance, the “Free cholesterol, LDL (16 to 30 nm)” value (apoE‐deficient mice [3]; [11]) was 65.6 ± 6.0 mg/dL, the “Free cholesterol, VLDL (30 to 80 nm)” value (apoE‐deficient mice [3]; [11]) was 220.1 ± 49.0 mg/dL and the “Phospholipids, CM (>80 nm)” value (apoE‐deficient mice [3]; [11]) was 78.4 ± 15.3 mg/dL. For the same substance, the “Phospholipids, HDL (8 to 16 nm)” value (apoE‐deficient mice [3]; [11]) was 29.1 ± 4.9 mg/dL, the “Phospholipids, LDL (16 to 30 nm)” value (apoE‐deficient mice [3]; [11]) was 94.4 ± 10.4 mg/dL and the “Phospholipids, VLDL (30 to 80 nm)” value (apoE‐deficient mice [3]; [11]) was 263.8 ± 53.4 mg/dL. For the same substance, the “Triglyceride, CM (>80 nm)” value (apoE‐deficient mice [3]; [11]) was 26.1 ± 16.8 mg/dL, the “Triglyceride, HDL (8 to 16 nm)” value (apoE‐deficient mice [3]; [11]) was 2.9 ± 1.2 mg/dL and the “Triglyceride, LDL (16 to 30 nm)” value (apoE‐deficient mice [3]; [11]) was 9.5 ± 2.3 mg/dL. The “Triglyceride, VLDL (30 to 80 nm)” value (apoE‐deficient mice [3]; [11]) was 38.1 ± 19.4 mg/dL, the “ex vivo cholesterol efflux mediated by HDL of treated mice” value (RAW264 macrophages) was “significant increase” and the “red cell hemolysis (percentage of the Triton X‐100 lysis)” value (human erythrocytes) was “only limited effects”. For the same substance, the cholesterol efflux [4] was “induced cholesterol efflux significantly more than human apoA‐I”, the “HDL particle size on polyacrylamide gel electrophoresis” value [5] was “generated pre‐β1 HDL‐like small particles” and the “relative surface area of aortic plaque lesions” value [6] was 16.2±5.0%. For the same substance, the cholesterol efflux [7] was “induced cholesterol efflux significantly more than human apoA‐I”.
